# Test results from ChEMBL document CHEMBL3112476, “Inhibition of IκB kinase-β and IκB kinase-α by heterocyclic adamantyl arotinoids” (Bioorg Med Chem, 2014).
# Biological target: T1, Retinoic acid receptor alpha (Homo sapiens) (UniProt P10276)
# T1 sequence (whole entry): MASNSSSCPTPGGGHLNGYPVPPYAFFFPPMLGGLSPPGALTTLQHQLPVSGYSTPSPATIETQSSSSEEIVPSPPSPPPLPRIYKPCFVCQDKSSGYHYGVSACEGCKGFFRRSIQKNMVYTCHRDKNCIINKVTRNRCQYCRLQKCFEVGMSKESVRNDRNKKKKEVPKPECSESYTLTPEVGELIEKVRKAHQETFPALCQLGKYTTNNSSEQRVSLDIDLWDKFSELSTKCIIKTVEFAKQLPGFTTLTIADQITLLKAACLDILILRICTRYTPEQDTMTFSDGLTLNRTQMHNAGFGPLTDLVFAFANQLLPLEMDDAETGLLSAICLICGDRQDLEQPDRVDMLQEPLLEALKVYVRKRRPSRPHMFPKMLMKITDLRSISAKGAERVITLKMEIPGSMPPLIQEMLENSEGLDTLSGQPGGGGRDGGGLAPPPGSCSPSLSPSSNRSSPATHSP
# Test: Agonist activity at Gal4-fused RARalpha (unknown origin) transfected in HEK293 cells assessed as induction of transcriptional activity at 4 uM after 6 hrs by luciferase/beta-galactosidase reporter gene assay relative to control
# Format: cell-based
# Procedure, shortened: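 Gal4-RARα or Gal4-RXRα (10 ng) plus 2 ng β-galactosidase vector, calcium phosphate transfection into HEK-293 cells carrying a 5×UAS luciferase reporter. After 16 h, cells were washed and given 5% charcoal-treated FBS medium, then rested 2 h. Stimulation was with 4 µM compound or 0.1% DMSO; controls were 1 µM atRA (RARα) or 1 µM CD3254 (RXRα). Harvest was at 6 h (RARα) or 24 h (RXRα). Luciferase/β-gal ratio was expressed as fold over unstimulated cells. Data: 2 experiments, triplicate.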
row,SMILES,fold change (FC)
1,COc1nc(-c2ccc(C(=O)O)cc2)cnc1-c1ccc(O)c(C23CC4CC(CC(C4)C2)C3)c1,1.9
2,Cc1cc(O)c(C23CC4CC(CC(C4)C2)C3)cc1-c1ncc(/C=C/C(=O)O)s1,1
3,COCCOCOc1cc(C)c(-c2ccc(CC(=O)O)cc2Cl)cc1C12CC3CC(CC(C3)C1)C2,1.3
4,COCCOCOc1ccc(-c2ncc(/C=C/C(=O)O)s2)cc1C12CC3CC(CC(C3)C1)C2,1
5,COCCOCOc1cc(C)c(-c2ccc(/C=C/C(=O)O)cc2Cl)cc1C12CC3CC(CC(C3)C1)C2,1.8
6,COCCOCOc1ccc(-c2ncc(-c3ccc(C(=O)O)cc3)s2)cc1C12CC3CC(CC(C3)C1)C2,1.2

# More lines, now with the values ahead:
row,fold change (FC),SMILES
1,1.9,COCCOCOc1cc(C)c(-c2ncc(/C=C/C(=O)O)s2)cc1C12CC3CC(CC(C3)C1)C2
2,1.1,COCCOCOc1ccc(-c2ncc(-c3ccc(C(=O)O)cc3)nc2OC)cc1C12CC3CC(CC(C3)C1)C2
3,1.1,O=C(O)/C=C/c1cnc(-c2ccc(O)c(C34CC5CC(CC(C5)C3)C4)c2)s1
4,0.8,COCCOCOc1cc(C)c(-c2ncc(/C=C/C(=O)O)nc2OC)cc1C12CC3CC(CC(C3)C1)C2
5,1.1,COCCOCOc1ccc(-c2ncc(/C=C/C(=O)O)nc2OC)cc1C12CC3CC(CC(C3)C1)C2

# Biological target: T2, Inhibitor of nuclear factor kappa-B kinase subunit alpha (Homo sapiens) (UniProt O15111)
# T2 sequence (whole entry): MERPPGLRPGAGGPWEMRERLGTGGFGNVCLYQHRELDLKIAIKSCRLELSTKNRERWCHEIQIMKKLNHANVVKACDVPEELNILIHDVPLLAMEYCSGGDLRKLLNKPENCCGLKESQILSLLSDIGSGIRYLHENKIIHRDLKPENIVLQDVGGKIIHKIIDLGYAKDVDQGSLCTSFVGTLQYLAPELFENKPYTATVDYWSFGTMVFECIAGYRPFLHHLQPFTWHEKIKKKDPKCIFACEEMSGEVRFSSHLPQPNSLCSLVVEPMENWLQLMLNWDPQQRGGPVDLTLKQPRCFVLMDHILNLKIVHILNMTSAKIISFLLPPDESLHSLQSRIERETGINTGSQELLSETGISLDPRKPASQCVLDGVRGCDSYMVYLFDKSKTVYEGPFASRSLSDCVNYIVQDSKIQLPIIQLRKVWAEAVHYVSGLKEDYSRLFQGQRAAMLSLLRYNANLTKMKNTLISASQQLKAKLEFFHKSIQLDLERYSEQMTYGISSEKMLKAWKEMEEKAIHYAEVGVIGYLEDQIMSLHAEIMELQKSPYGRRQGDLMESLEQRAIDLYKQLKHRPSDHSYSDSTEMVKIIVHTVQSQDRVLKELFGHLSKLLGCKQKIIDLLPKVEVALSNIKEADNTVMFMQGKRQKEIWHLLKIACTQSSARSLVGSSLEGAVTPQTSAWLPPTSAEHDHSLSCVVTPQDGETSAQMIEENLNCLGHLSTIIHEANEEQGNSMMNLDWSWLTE
# Test: Inhibition of recombinant IKKalpha (unknown origin) using ulight-IkappaomegaBalpha as substrate at 20 uM after 2 hrs by LANCE ultra TR-FRET assay relative to control
# Procedure, shortened: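 Recombinant IKKα (4 nM), IKKβ (1 nM) or IKKε (2 nM) in 50 mM Hepes pH 7.4, 10 mM MgCl2, 1 mM EGTA, 2 mM DTT, 0.01% Tween-20. Substrate was 50 nM ULight-IκBα (IKKα/β) or ULight-rpS6 (IKKε); ATP was 1.25 µM (α/β) or 5 µM (ε). Compound was tested at 20 µM. Incubation was 1 h (IKKβ) or 2 h (IKKα/ε) at room temperature, stopped with 20 mM EDTA plus 2 nM Eu-anti-phospho antibody, then TR-FRET 665/615 nm. Results are percent inhibition versus solvent; 3–4 experiments, triplicate.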
row,SMILES,inhibition
1,COc1nc(-c2ccc(C(=O)O)cc2)cnc1-c1ccc(O)c(C23CC4CC(CC(C4)C2)C3)c1,78.5%
2,Cc1cc(O)c(C23CC4CC(CC(C4)C2)C3)cc1-c1ncc(/C=C/C(=O)O)s1,46.6%
3,O=C(O)c1ccc(-c2cnc(-c3ccc(O)c(C45CC6CC(CC(C6)C4)C5)c3)s2)cc1,85.3%
4,COc1nc(/C=C/C(=O)O)cnc1-c1ccc(O)c(C23CC4CC(CC(C4)C2)C3)c1,17.9%
5,COCCOCOc1cc(C)c(-c2ccc(CC(=O)O)cc2Cl)cc1C12CC3CC(CC(C3)C1)C2,42.3%
6,CC(=O)NCCCOc1cc(/C=C/C(=O)O)ccc1-c1cc(C23CC4CC(CC(C4)C2)C3)c(O)cc1C,2.3%
7,COCCOCOc1ccc(-c2ncc(/C=C/C(=O)O)s2)cc1C12CC3CC(CC(C3)C1)C2,4.5%
8,COCCOCOc1cc(C)c(-c2ccc(/C=C/C(=O)O)cc2Cl)cc1C12CC3CC(CC(C3)C1)C2,13.5%
9,COc1nc(/C=C/C(=O)O)cnc1-c1cc(C23CC4CC(CC(C4)C2)C3)c(O)cc1C,50.1%
10,Cc1cc(O)c(C23CC4CC(CC(C4)C2)C3)cc1-c1ncc(-c2ccc(C(=O)O)cc2)s1,87.9%
11,Cc1cc(O)c(C23CC4CC(CC(C4)C2)C3)cc1-c1ccc2cc(C(=O)O)ccc2c1Cl,87.3%
12,COCCOCOc1ccc(-c2ncc(-c3ccc(C(=O)O)cc3)s2)cc1C12CC3CC(CC(C3)C1)C2,82.9%
13,COCCOCOc1cc(C)c(-c2ccc3cc(C(=O)O)ccc3c2Cl)cc1C12CC3CC(CC(C3)C1)C2,33.9%
14,Cc1cc(O)c(C23CC4CC(CC(C4)C2)C3)cc1-c1ccc(CC(=O)O)cc1Cl,26.9%

# Results, then the molecule that gave them:
row,inhibition,SMILES
1,29.2%,COCCOCOc1cc(C)c(-c2ncc(/C=C/C(=O)O)s2)cc1C12CC3CC(CC(C3)C1)C2
2,73.3%,COCCOCOc1cc(C)c(-c2ncc(-c3ccc(C(=O)O)cc3)s2)cc1C12CC3CC(CC(C3)C1)C2
3,23.8%,COCCOCOc1ccc(-c2ncc(-c3ccc(C(=O)O)cc3)nc2OC)cc1C12CC3CC(CC(C3)C1)C2
4,23.7%,Cc1cc(O)c(C23CC4CC(CC(C4)C2)C3)cc1-c1ccc(/C=C/C(=O)O)cc1Cl
5,32.8%,O=C(O)/C=C/c1cnc(-c2ccc(O)c(C34CC5CC(CC(C5)C3)C4)c2)s1
6,45.7%,COCCOCOc1cc(C)c(-c2ncc(/C=C/C(=O)O)nc2OC)cc1C12CC3CC(CC(C3)C1)C2
7,4.2%,COCCOCOc1ccc(-c2ncc(/C=C/C(=O)O)nc2OC)cc1C12CC3CC(CC(C3)C1)C2

# Biological target: T3, Inhibitor of nuclear factor kappa-B kinase subunit beta (Homo sapiens, UniProt O14920)
# T3 sequence (O14920 whole entry): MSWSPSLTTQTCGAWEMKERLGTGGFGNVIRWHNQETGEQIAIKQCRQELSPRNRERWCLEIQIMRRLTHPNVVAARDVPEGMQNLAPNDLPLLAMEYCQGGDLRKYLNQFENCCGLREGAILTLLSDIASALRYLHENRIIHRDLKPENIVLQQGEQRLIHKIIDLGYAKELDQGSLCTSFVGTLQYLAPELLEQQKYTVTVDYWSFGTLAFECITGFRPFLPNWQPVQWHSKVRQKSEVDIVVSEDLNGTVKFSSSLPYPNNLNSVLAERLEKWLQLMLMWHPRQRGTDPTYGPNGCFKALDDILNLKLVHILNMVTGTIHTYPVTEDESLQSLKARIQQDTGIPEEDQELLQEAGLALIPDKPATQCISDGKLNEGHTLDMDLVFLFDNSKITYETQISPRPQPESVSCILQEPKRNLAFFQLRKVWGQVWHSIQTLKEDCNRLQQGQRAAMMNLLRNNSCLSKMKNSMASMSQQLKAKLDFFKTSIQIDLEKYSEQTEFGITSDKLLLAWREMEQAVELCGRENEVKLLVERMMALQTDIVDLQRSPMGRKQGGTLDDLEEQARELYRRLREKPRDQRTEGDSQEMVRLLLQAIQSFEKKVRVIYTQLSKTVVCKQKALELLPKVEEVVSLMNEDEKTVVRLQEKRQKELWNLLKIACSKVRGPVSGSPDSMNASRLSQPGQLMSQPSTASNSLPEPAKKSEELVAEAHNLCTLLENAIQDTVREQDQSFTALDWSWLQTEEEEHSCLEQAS
# Test: Inhibition of recombinant IKKbeta (unknown origin) using ulight-IkappaomegaBalpha as substrate after 1 hr by LANCE ultra TR-FRET assay
row,IC50,SMILES
1,7.81 µM,COc1nc(-c2ccc(C(=O)O)cc2)cnc1-c1ccc(O)c(C23CC4CC(CC(C4)C2)C3)c1
2,3.37 µM,O=C(O)c1ccc(-c2cnc(-c3ccc(O)c(C45CC6CC(CC(C6)C4)C5)c3)s2)cc1
3,4.43 µM,COCCOCOc1cc(C)c(-c2ncc(-c3ccc(C(=O)O)cc3)s2)cc1C12CC3CC(CC(C3)C1)C2
4,4.78 µM,Cc1cc(O)c(C23CC4CC(CC(C4)C2)C3)cc1-c1ncc(-c2ccc(C(=O)O)cc2)s1
5,4.75 µM,Cc1cc(O)c(C23CC4CC(CC(C4)C2)C3)cc1-c1ccc2cc(C(=O)O)ccc2c1Cl
6,5.16 µM,COCCOCOc1ccc(-c2ncc(-c3ccc(C(=O)O)cc3)s2)cc1C12CC3CC(CC(C3)C1)C2
7,7.06 µM,COCCOCOc1cc(C)c(-c2ccc3cc(C(=O)O)ccc3c2Cl)cc1C12CC3CC(CC(C3)C1)C2

# System: not listed separately
# Test: Cytotoxicity against human Jurkat T cells assessed as cell viability after 24 hrs by CellTiter-Glo assay
# Format: functional, cell-based
# Procedure, shortened: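 Jurkat cells were seeded the day before treatment in RPMI with 0.5% FBS (10,000 cells/well). They were treated in triplicate across an 8-point dose series starting at 10 µM, with DMSO ≤0.1% as solvent control. ATP was measured by CellTiter-Glo luminescence after 24 h; a time-0 reading separated cytostatic from cytotoxic effects. IC50 was fitted from the curve.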
row,SMILES,IC50
1,COc1nc(-c2ccc(C(=O)O)cc2)cnc1-c1ccc(O)c(C23CC4CC(CC(C4)C2)C3)c1,3.13 µM
2,O=C(O)c1ccc(-c2cnc(-c3ccc(O)c(C45CC6CC(CC(C6)C4)C5)c3)s2)cc1,2.24 µM
3,COc1nc(/C=C/C(=O)O)cnc1-c1ccc(O)c(C23CC4CC(CC(C4)C2)C3)c1,5.01 µM
4,COCCOCOc1cc(C)c(-c2ncc(-c3ccc(C(=O)O)cc3)s2)cc1C12CC3CC(CC(C3)C1)C2,5.71 µM
5,Cc1cc(O)c(C23CC4CC(CC(C4)C2)C3)cc1-c1ccc(/C=C/C(=O)O)cc1Cl,4.04 µM
6,CC(=O)NCCCOc1cc(/C=C/C(=O)O)ccc1-c1cc(C23CC4CC(CC(C4)C2)C3)c(O)cc1C,2.61 µM
7,COc1nc(/C=C/C(=O)O)cnc1-c1cc(C23CC4CC(CC(C4)C2)C3)c(O)cc1C,5.38 µM
8,Cc1cc(O)c(C23CC4CC(CC(C4)C2)C3)cc1-c1ncc(-c2ccc(C(=O)O)cc2)s1,4.4 µM
9,Cc1cc(O)c(C23CC4CC(CC(C4)C2)C3)cc1-c1ccc2cc(C(=O)O)ccc2c1Cl,2.19 µM
10,COCCOCOc1cc(C)c(-c2ccc3cc(C(=O)O)ccc3c2Cl)cc1C12CC3CC(CC(C3)C1)C2,5.62 µM
11,Cc1cc(O)c(C23CC4CC(CC(C4)C2)C3)cc1-c1ccc(CC(=O)O)cc1Cl,3.98 µM
